Assay outcomes: PubChem, several laboratories
MC4R barr agon: MC4R agonists recruiting beta-arrestin, primary screen, cell-based, luminescence, agonist arm of biased-ligand search. Melanocortin receptor 4 (Homo sapiens), P32245. U2OS MC4R beta-arrestin complementation; percent of melanotan II response, DMSO zero. activation, % at 8.9 µM. 360,000 compounds, 0.98% hits;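 active = activation above a per-plate cutoff, the mean activation of sample wells on that plate plus 3 SD, cut at about 8% in these data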
XBP1 UPR activ: activators of adaptive XBP1 UPR arm, primary screen, cell-based, CHO-XBP1 luciferase reporter, luminescence, uHTS. 330,000 compounds, 0.33% hits. AID 463104, 2010. IRE1-XBP1 UPR activation; percent of tunicamycin response, DMSO as zero. activation, % at 20 µM;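 active = versus positive control, 20 µM dose yields 30% or more activation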
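Material – CHO cell line with stable XBP1 luciferase reporter · Buffer or medium – F12 plus 10% FBS · Compound – single point, 20 µM final compound, 1% DMSO · Schedule – 16-18 h cell attachment at 37 °C, then 6 h compound exposure · Signal – Steady-Glo luminescence read · Benchmarks – high control tunicamycin 10 µg/mL final, low control DMSO vehicle only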
A1 inh: caspase 3/7 activation in MEF A1-2A-BIM cells, primary screen, A1 inhibitor project, cell-based, luminescence, HTS; caspase activation, % (no concentration beside the values); 330,000 compounds, 0.066% hits; Caspase-Glo 3/7 luminescence, 3 h; percent of clofoctol response, vehicle zero;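 active = over half of replicate activation scores above 10%, or exactly half above 10 with the replicate mean above 10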
MC4R antagonist: MC4R antagonists of cAMP signaling, primary screen, cell-based, TR-FRET, antagonist arm of biased-ligand search | MC4R-expressing cells, MTII-stimulated cAMP, LANCE TR-FRET | inhibition, % at 6.5 µM | 360,000 compounds, 0.48% hits;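 active = inhibition above its plate's cutoff, the mean of tested wells on that plate plus 3 SD, cut at about 29% in these data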
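System: U2OS-MC4R stable cell line; Technique: Eu-cAMP/anti-cAMP TR-FRET, emission 671 nm; Repeats: single well per compound; Also added: Melanotan II; Dosing: one concentration, 6.5 µM nominal; Schedule: 30-min compound, 1-h challenge, 1-h detection, room temperature.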
UPR CHOP act: activators of apoptotic CHOP UPR arm, primary screen, cell-based, CHO-CHOP luciferase reporter, luminescence, uHTS; activation, % at 10 µM; 330,000 compounds, 0.34% hits; UPR activation; percent of tunicamycin response over DMSO baseline;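 active = at 10 µM dose, activation of 40% or more, normalized to positive control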
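Test system: CHO CHOP reporter cells. Input: 500 CHO-CHOP cells per well. Medium: F12 with 10% FBS. Technique: luciferase luminescence. Measure: percent activation relative to tunicamycin control. Dosing: 10 µM compound, 0.5% DMSO. Timing: 16-18 h cell attachment, then 6 h compound exposure, 37 °C.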
XBP1 UPR conf: IRE1-XBP1 UPR arm activators, confirmation, cell-based, CHO-XBP1 luciferase reporter, luminescence, single concentration | activation, % at 20 µM | 1,000 compounds, 63% hits | shares compounds with XBP1 UPR activ | AID 485299, 2010;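 active = reporter signal at least 30% of the positive control's activation in two or more of four replicate wells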
cAMP nonselect: nonselective cAMP signaling inhibitors, parental cells, counter-screen for MC4R biased antagonist project, cell-based, TR-FRET, U2OS, forskolin, triplicate; shares compounds with MC4R antagonist; LANCE TR-FRET; inhibition, % at 6.5 µM; 1,600 compounds, 26% hits;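 active = mean inhibition over triplicates above the low-control well mean plus 3 SD, set per campaign, cut at about 13% in these data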;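 note: signal is single emission at 671 nm which falls as cellular cAMP rises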
MC4R cAMP antag: MC4R cAMP antagonists, retest, confirmation, cell-based, TR-FRET; 1,600 compounds, 27% hits; inhibition, % at 6.5 µM; MC4R-expressing cells, MTII-stimulated cAMP; shares compounds with MC4R antagonist; in the data active = inhibition above about 29%
MC4R barr conf: MC4R beta-arrestin agonists, retest, confirmation, cell-based, luminescence, U2OS; shares compounds with MC4R barr agon; U2OS MC4R beta-arrestin recruitment; scaled DMSO 0%, Melanotan II 100%; activation, % at 8.9 µM; 2,400 compounds, 31% hits;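 active = mean activation across replicates above the hit cutoff set in the earlier primary screen, cut at about 8% in these data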
MOR-DOR barr ag: agonists of MOR-DOR heterodimerization, counter-screen for MC4R biased agonist project, cell-based, luminescence; shares compounds with MC4R barr agon; U2OS PathHunter beta-arrestin, beta-gal luminescence; percent of deltorphin B response, DMSO zero; activation, % at 9.2 µM; 2,400 compounds, 5.8% hits; AID 602194, 2012;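 active = mean activation across replicates exceeds the hit threshold derived in the earlier primary screen, cut at about 18% in these data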
Target sequence (P35372 whole entry, looked up): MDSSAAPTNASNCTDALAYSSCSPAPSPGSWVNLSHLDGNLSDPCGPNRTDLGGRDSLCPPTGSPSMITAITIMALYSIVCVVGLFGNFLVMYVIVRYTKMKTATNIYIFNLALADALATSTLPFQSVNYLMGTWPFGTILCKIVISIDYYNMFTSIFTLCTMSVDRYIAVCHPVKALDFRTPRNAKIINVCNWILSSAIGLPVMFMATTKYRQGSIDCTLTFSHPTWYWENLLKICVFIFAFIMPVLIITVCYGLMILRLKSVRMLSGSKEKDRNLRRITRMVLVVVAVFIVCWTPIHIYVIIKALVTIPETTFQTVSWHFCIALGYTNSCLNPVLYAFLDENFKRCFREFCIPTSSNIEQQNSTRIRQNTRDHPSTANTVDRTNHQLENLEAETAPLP
Target sequence (P41143 whole entry, looked up): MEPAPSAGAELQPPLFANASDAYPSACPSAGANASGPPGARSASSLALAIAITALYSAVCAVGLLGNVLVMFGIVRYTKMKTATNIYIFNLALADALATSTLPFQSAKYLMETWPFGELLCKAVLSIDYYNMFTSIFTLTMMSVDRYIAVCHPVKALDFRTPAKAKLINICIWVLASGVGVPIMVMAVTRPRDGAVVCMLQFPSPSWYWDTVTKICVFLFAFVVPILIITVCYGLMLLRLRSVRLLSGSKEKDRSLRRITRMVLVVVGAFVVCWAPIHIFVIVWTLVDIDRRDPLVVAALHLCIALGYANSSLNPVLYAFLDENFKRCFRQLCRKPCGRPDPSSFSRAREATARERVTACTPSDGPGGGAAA
Hits are given with their value; . = inactive; ? = inconclusive; / = not tested or not shown. Most compounds without a hit are left out; they make up all but 2% or so of the library.

SMILES	MC4R barr agon	XBP1 UPR activ	A1 inh	MC4R antagonist	UPR CHOP act	XBP1 UPR conf	others
CCOC(=O)C1(C)CCCN1C(=O)c1cc(F)ccc1C (centres undefined)	.	/	/	.	/	/
COc1ccc(-c2cc(C(F)F)n3ncc(C(=O)Nc4ccc(C(=O)N5CCOCC5)cc4)c3n2)cc1	.	33	.	.	.	52
Cc1cc(NC(=O)CSc2ccc(-c3nc4cc(C)c(C)cc4[nH]3)cn2)no1	.	58	.	.	.	31
COc1ccc(-c2sc3ccccc3c2-c2ccc(OCCN(C)C)cc2)cc1	21	44	.	.	.	58	MC4R barr conf=45;MOR-DOR barr ag=.
Nc1nc(-c2cc(O)ccc2[N+](=O)[O-])cc(-c2ccccc2)c1[N+](=O)[O-]	11	311	.	.	.	214	MC4R barr conf=.;MOR-DOR barr ag=.
Cc1cccc(NC(=S)NC(=O)/C=C/c2ccco2)c1	.	.	.	.	.	/
COc1ccc(-c2sc3cc4c(cc3c2C#CC2(N)CCCCC2)OCO4)cc1	16	34	.	.	.	.	MC4R barr conf=.;MOR-DOR barr ag=.
COc1ccc(CNc2nc(-c3ccccc3)nn2C(=O)c2ccc([N+](=O)[O-])cc2)cc1	.	32.8	.	.	.	.
O=c1cc(N2CCc3ccccc3C2)[nH]c(=O)n1Cc1ccc(F)cc1	.	42	.	.	.	.
O=c1c2ccccc2nc(CSc2nnnn2-c2ccccc2)n1-c1ccccc1Cl	.	52	.	.	.	.
CCc1ccc(OCCNc2cc(N3CCNC(C)C3)ccc2[N+](=O)[O-])cc1 (centres undefined)	11	56	.	.	.	68	MC4R barr conf=23;MOR-DOR barr ag=.
O=C(Nc1ccccc1)c1cc(C2CCCCN2C(=O)OCCF)on1 (centres undefined)	.	/	/	.	/	/
COC(=O)c1cc([N+](=O)[O-])c(-n2ccnc2)c([N+](=O)[O-])c1	.	91	.	31	.	187	cAMP nonselect=.;MC4R cAMP antag=.
COc1ccc(S(=O)(=O)N(C)C[C@@H]2OCCCC[C@H](C)Oc3ccc(NC(=O)Nc4ccc(C(F)(F)F)cc4)cc3C(=O)N([C@H](C)CO)C[C@H]2C)cc1	.	/	/	.	/	/
O=S(=O)(c1ccc(S(=O)(=O)N2CCCC2)cc1)N1CCCCCC1	.	.	.	.	.	/
CC(=O)Nc1ccc(-c2ccnc3c2CC(C)(C(=O)Nc2ccc(Cl)cc2)O3)cc1 (centres undefined)	.	/	/	.	/	/
COc1ccc(OC)c2[nH]c(=O)c(CCNC(C)=O)cc12	.	.	.	.	.	/
CC(C)CNc1nnnc2c1sc1nc(N3CCOCC3)c3c(c12)CCCC3	.	55	/	.	.	.
COc1ccccc1-c1cnc2c(c1)C(=O)N([C@@H](C)CO)C[C@@H](C)[C@H](CN(C)C(=O)c1cccnc1)O2	.	/	/	.	/	/
Cc1ccc(C(=O)N2N=C(c3ccc(Br)cc3)CC2c2ccccc2O)cc1 (centres undefined)	.	40	.	.	.	41
COc1cc(NC2CCCCC2O)c2nc(-c3ccc(Cl)cc3)ccc2c1 (centres undefined)	.	31	.	.	.	.
Cc1ccc(CN2C(=O)C(=O)c3cc(C)ccc32)cc1	.	35.1	?	.	.	29.1
COc1ccc(OC)c2sc(NC(=O)c3ccc(Cl)s3)nc12	.	97	.	.	.	.
CC(=O)Nc1ccc(S(=O)(=O)N(C)CC(=O)OC(C)C(=O)NC2(C#N)CCCCC2)cc1 (centres undefined)	.	/	/	.	/	/
COc1cc(/C=C/c2ccc3cccc(O)c3n2)ccc1O	.	60	.	.	.	36
SMILES	MC4R barr agon	XBP1 UPR activ	A1 inh	MC4R antagonist	UPR CHOP act	XBP1 UPR conf	others
O=C(N/N=C(\c1ccccc1)c1ccccn1)c1ccccc1Cl	.	.	.	.	.	/
COc1cc(-c2noc(C)c2C#Cc2ccc(N)cc2)cc(OC)c1OC	.	59	.	.	.	.
COc1ccc(N2CCN(C(=O)CN(c3ccc(OC)cc3)S(=O)(=O)c3ccccc3)CC2)cc1	.	.	.	.	.	/
O=C(Cn1c2ccc(F)cc2c2nc3n(c(=O)c21)CCS3)Nc1ccc(Cl)cc1F	.	81.8	.	.	.	33.5
N#C/C(=C\c1cc(Br)ccc1F)C(=O)NC1CC1	.	.	.	.	.	/
C=CCOC(=O)C1=C(C)NC(SCC(=O)Nc2nccs2)=C(C#N)C1c1cccs1 (centres undefined)	.	.	.	.	.	/
O=C(COC(=O)c1cccc(S(=O)(=O)N2CCCCC2)c1)NCc1ccccc1	.	.	/	.	.	/
N#Cc1ccc(-c2ccc(Cl)cc2)nc1SCC(=O)c1cccc(Cl)c1	.	122	.	.	.	369
CN(C)CCCN(C(=O)c1cc(-c2cccs2)nc2ccccc12)c1nc2ccc(F)cc2s1	.	33	.	.	.	40
N=c1n(CC(=O)c2ccc([N+](=O)[O-])cc2)c2ccccc2n1Cc1ccc(Cl)cc1	.	165.2	.	.	.	59.4
COc1cc(/C=C2/C(=N)N3C=CSC3=NC2=O)ccc1OCCCOc1cc(C)ccc1C	31	85	8.5	.	.	129
Cc1ccc(S(=O)(=O)N2CCCCC2)cc1NC(=O)Cn1ncc(Cl)c(Cl)c1=O	.	.	.	.	.	/
Cc1cccc2[nH]c3c(=O)n(CCN4CCNCC4)cnc3c12	.	.	.	.	.	/
